Screening results as filed in PubChem.
PAD4 inh = PAD4 (human) enzyme inhibition; hit rate 0.41% among 330,000; AID 485272; Q9UM07; inhibition, % at 6.36 µM; recombinant PAD4, RCA probe fluorescence polarization;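 active = percent inhibition above a cutoff equal to the mean of all tested compounds plus 3 SD, cut at about 15% in these data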;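 also: 0% = PAD4 with RCA probe and DMSO and 100% = probe without PAD4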
TDP2 absorb = TDP2 (human) inhibition, absorbance primary screen; inhibition, % at 12.8 µM; hit rate 0.34% among 370,000; recombinant TDP2, T5PNP hydrolysis, p-nitrophenol absorbance 415 nm; AID 720702;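 active = inhibition above the mean of all tested compounds plus 3 SD, set per campaign, cut at about 25% in these data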;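 also: 0% = DMSO with enzyme and 100% = buffer with substrate but no TDP2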
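Read-out basis: percent inhibition. System: recombinant human TDP2. Buffer or medium: Mg2+-containing Tris-HCl buffer, pH 7.5. Repeats: single replicate. Timing: reaction 2 h, 37 °C. Benchmarks: high control without enzyme, low control DMSO plus TDP2. Probe or stimulus: 5 mM T5PNP. Doses: 12.8 µM only. Measured by: epi absorbance of p-nitrophenol freed from T5PNP by hydrolysis.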
PRMT1 inh = inhibitors of human PRMT1 | Q99873 | recombinant PRMT1, activity-based probe fluorescence polarization | inhibition, % at 2.79 µM | hit rate 1.3% among 370,000 | AID 652257;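 active = inhibition above about 21% made by adding two undisclosed values, limit read from the data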
Target sequence (Q99873 whole entry, looked up): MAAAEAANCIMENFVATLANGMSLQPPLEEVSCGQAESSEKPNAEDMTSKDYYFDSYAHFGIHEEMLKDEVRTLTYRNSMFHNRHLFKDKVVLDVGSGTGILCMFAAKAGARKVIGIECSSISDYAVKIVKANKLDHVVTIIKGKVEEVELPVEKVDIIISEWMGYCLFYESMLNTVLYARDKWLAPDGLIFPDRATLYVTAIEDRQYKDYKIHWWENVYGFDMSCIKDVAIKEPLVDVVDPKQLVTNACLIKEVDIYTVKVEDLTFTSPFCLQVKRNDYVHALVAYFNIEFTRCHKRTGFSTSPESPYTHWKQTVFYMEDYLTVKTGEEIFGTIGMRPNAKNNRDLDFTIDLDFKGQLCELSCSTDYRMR
GSTO1 counter = GSTO1 inhibition, counter-screen for RBBP9 inhibitors. inhibition, % at 5.96 µM. hit rate 1.1% among 300,000. recombinant GSTO1, activity-based probe fluorescence polarization;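 active = inhibition above the campaign mean inhibition plus 3 SD, cut at about 35% in these data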;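 also: 0% = GSTO1-1 with DMSO and 100% = wells lacking GSTO1-1 enzyme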
Target sequence (P78417 whole entry, looked up): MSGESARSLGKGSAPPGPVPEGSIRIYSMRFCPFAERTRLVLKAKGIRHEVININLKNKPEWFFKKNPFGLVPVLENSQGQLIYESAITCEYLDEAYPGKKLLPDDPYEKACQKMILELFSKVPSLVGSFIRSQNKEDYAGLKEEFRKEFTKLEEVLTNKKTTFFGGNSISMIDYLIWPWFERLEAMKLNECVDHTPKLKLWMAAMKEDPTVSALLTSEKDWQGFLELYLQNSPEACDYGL
Apaf-1 inh = blocks human Apaf-1 apoptosome activity; O14727; reconstituted apoptosome caspase-3 activity, DEVD-Rh110 fluorescence; inhibition, % at 20 µM; hit rate 0.71% among 330,000; AID 489030; active = inhibition of at least 40% at 20 µM;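 also: plate controls were DMSO wells for no effect and DEVD-CHO caspase inhibitor wells for full effect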
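detection = Rh110 fluorescence intensity | test system = biochemical Apaf-1 apoptosome reconstitution | also added = cytochrome c and DEVD-Rh110 substrate | schedule = 30 min plus 50 min, RT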
PRMT1 confirm = confirmation of human PRMT1 inhibitors | inhibition, % at 2.79 µM | shares compounds with PRMT1 inh | recombinant His-PRMT1, activity-based probe fluorescence polarization | hit rate 42% among 3,300 | AID 687036;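 active = mean inhibition across replicates above the hit cutoff derived for the earlier primary screen, cut at about 22% in these data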
* marks the source's active call; other numbers are inactive results; ! = a repeat was not active. Compounds with a hit are over-represented: about 2.6% of the library has one in this group of screens.

What do the screens show for `CCCCOc1ccc(N2C(=O)CC(NCCc3ccc(S(N)(=O)=O)cc3)C2=O)cc1` (centres undefined)?
PAD4 inh: 1; TDP2 absorb: 6; PRMT1 inh: 40*; GSTO1 counter: 2; Apaf-1 inh: 3; PRMT1 confirm: 6

Results for COc1ccc2c(c1)-c1nc(N)sc1CC2 ?
PAD4 inh: -6; TDP2 absorb: -4; PRMT1 inh: 6; GSTO1 counter: 6; Apaf-1 inh: 16

How did Nc1n[nH]c(=S)n1/N=C1/C(=O)Nc2ccccc21 do in these assays?
TDP2 absorb: -21; PRMT1 inh: 43*; PRMT1 confirm: 40*

Results for COC(=O)c1nc(NNC(=O)c2ccccc2)sc1-c1ccccc1 ?
PAD4 inh: -1; TDP2 absorb: -23; PRMT1 inh: 43*; GSTO1 counter: -2; Apaf-1 inh: 14; PRMT1 confirm: 5

How did CCC(=O)NCCn1c(C)cc2ccccc21 do in these assays?
PAD4 inh: -1; GSTO1 counter: 9; Apaf-1 inh: 2

What do the screens show for `C=CCn1c(SCC(C)=O)nc2scc(-c3ccco3)c2c1=O`?
PAD4 inh: -9; TDP2 absorb: 9; PRMT1 inh: 49*; GSTO1 counter: 2; Apaf-1 inh: 19; PRMT1 confirm: 22*

What do the screens show for `N#Cc1ccccc1NC(=O)CSC1=Nc2ccccc2C2CC=NN12` (centres undefined)?
PAD4 inh: 3; TDP2 absorb: 9; PRMT1 inh: 25*; GSTO1 counter: 18; Apaf-1 inh: 3; PRMT1 confirm: 56*

Results for O=C(NC(C(=O)c1ccccc1)c1ccccc1)c1ccccc1 (centres undefined) ?
TDP2 absorb: 8; PRMT1 inh: -1

What do the screens show for `O=C(OCCN1C(=O)c2cccc3c(N4CCOCC4)ccc(c23)C1=O)c1ccc(Cl)cc1`?
PAD4 inh: -4; TDP2 absorb: -6; PRMT1 inh: 29*; GSTO1 counter: 3; Apaf-1 inh: 8; PRMT1 confirm: 1

Results for CC(C)N1C(=O)S/C(=C\c2ccc(-c3ccc(Cl)c(C(=O)O)c3)o2)C1=O ?
PAD4 inh: -4; TDP2 absorb: -14; PRMT1 inh: 52*; GSTO1 counter: 1; Apaf-1 inh: 3; PRMT1 confirm: 8

How did O=C1OC(NC(=O)c2ccccc2)C(n2cc(CO)nn2)=C1Cl (centres undefined) do in these assays?
PAD4 inh: -2; TDP2 absorb: 10; PRMT1 inh: 65*; GSTO1 counter: 2; Apaf-1 inh: 4; PRMT1 confirm: 67*

Results for CCCCCCCCN1C(=O)[C@H](CC(=O)NCc2ccc(C)o2)C[C@@]2(C(=O)OC)CCCCC=C12 ?
TDP2 absorb: -4; PRMT1 inh: 11

What do the screens show for `Cc1cccc(C)c1-n1nnnc1C1(C)CCC(=O)N1CC(F)(F)F` (centres undefined)?
TDP2 absorb: -11; PRMT1 inh: 8

How did COc1ccc(C(C(=O)Nc2ccc(F)cc2)N2CCN(c3cccc(C(F)(F)F)n3)CC2)cc1 (centres undefined) do in these assays?
TDP2 absorb: -9; PRMT1 inh: 1

What do the screens show for `O=C(NC1CC1)C1CCN(C(=O)c2ccc(Cl)cc2Cl)CC1`?
PAD4 inh: 3; TDP2 absorb: -5; PRMT1 inh: 1; GSTO1 counter: 2; Apaf-1 inh: 0

What do the screens show for `Cc1cc(-c2n[nH]c(=S)n2/N=C/C=C/c2ccco2)n[nH]1`?
PAD4 inh: -1; TDP2 absorb: 3; PRMT1 inh: 10; GSTO1 counter: 13; Apaf-1 inh: -8

How did Oc1ccc(CNc2ccccc2Br)c2cccnc12 do in these assays?
TDP2 absorb: -6; PRMT1 inh: 32*; PRMT1 confirm: 19

What do the screens show for `COc1ccc(S(=O)(=O)N2CCOCC2)cc1NC(=O)c1c(-c2ccccc2)noc1C`?
TDP2 absorb: 2; PRMT1 inh: -4; Apaf-1 inh: 0

Results for COc1cccc(C(=O)NN2c3ccccc3CCc3ccccc32)c1 ?
PAD4 inh: -3; TDP2 absorb: 8; PRMT1 inh: 0; GSTO1 counter: -5

Results for CCOC(=O)/C=C/S(=O)(=O)c1ccc(NC(C)=O)cc1 ?
PAD4 inh: -1; TDP2 absorb: 0; PRMT1 inh: 44*; GSTO1 counter: 1; Apaf-1 inh: -4; PRMT1 confirm: 35*

How did Oc1sc(C=Nc2ccccc2)c2ccccc12 do in these assays?
PAD4 inh: -2; TDP2 absorb: 12; PRMT1 inh: 1; GSTO1 counter: 2; Apaf-1 inh: 21

Results for CCCCCCCCN1C(=O)[C@@H](CC(=O)N2CCN(C(=O)c3ccco3)CC2)C[C@@]2(C(=O)OC)C1=C[C@H](COCc1ccccc1)O[C@@H]2C ?
TDP2 absorb: 7; PRMT1 inh: 0

Results for O=C(OC1CC2CC1[C@H]1CCCCN1C2=O)N1CCCCC1 (some centres undefined) ?
TDP2 absorb: -9; PRMT1 inh: -3

Results for Cc1cccc(NC(=O)c2cc(-c3ccco3)nc3ccccc23)n1 ?
PAD4 inh: -12; TDP2 absorb: 5; PRMT1 inh: 35*; GSTO1 counter: -7; Apaf-1 inh: 20; PRMT1 confirm: 9

How did CCn1c(SCC(=O)Nc2ccc(-c3nc4ccc(C)cc4s3)cc2)nnc1-c1ccccc1 do in these assays?
PAD4 inh: -2; GSTO1 counter: 3; Apaf-1 inh: 9

What do the screens show for `Cc1nc(N)sc1-c1csc(Nc2cccc(O)c2)n1`?
PAD4 inh: -11; TDP2 absorb: -9; PRMT1 inh: 25*; GSTO1 counter: 8; Apaf-1 inh: -12; PRMT1 confirm: 5

Results for O=C(CSC1=Nc2ccccc2C2CC=NN12)Nc1ccc2c(c1)OCO2 (centres undefined) ?
TDP2 absorb: -16; PRMT1 inh: 41*; PRMT1 confirm: 28*

How did CCOc1ccc(C(=O)CC(Sc2ccc(C)cc2)C(=O)O)cc1 (centres undefined) do in these assays?
PAD4 inh: -4; TDP2 absorb: 6; PRMT1 inh: 29*; GSTO1 counter: -4; Apaf-1 inh: -4; PRMT1 confirm: 54*

How did Oc1c(C=C2N=c3ccccc3=N2)sc(=S)n1-c1ccc(F)cc1 do in these assays?
PAD4 inh: -5; TDP2 absorb: 0; PRMT1 inh: 41*!; GSTO1 counter: 6; Apaf-1 inh: 3; PRMT1 confirm: 3

Results for Clc1ccc([C@H]2OC[C@@]3(CNCc4ccc5c(c4)OCO5)CS[C@H](c4ccc(Cl)cc4)N23)cc1 ?
TDP2 absorb: -8; PRMT1 inh: 4

What do the screens show for `NC(=O)C1CCN(C2CC(=O)N(Cc3ccc(N4CCCC4=O)cc3)C2=O)CC1` (centres undefined)?
PAD4 inh: -5; TDP2 absorb: 5; PRMT1 inh: 58*; GSTO1 counter: 1; Apaf-1 inh: 2; PRMT1 confirm: 1

What do the screens show for `COC(=O)CNc1ccc2c(c1)OCO2`?
PAD4 inh: 0; TDP2 absorb: 1; PRMT1 inh: 36*; GSTO1 counter: 13; Apaf-1 inh: 4; PRMT1 confirm: 5

Results for COc1cccc(CNC(=O)c2ccc(C)c(NC3=NC4CS(=O)(=O)CC4S3)c2)c1 (centres undefined) ?
PAD4 inh: 2; TDP2 absorb: 4; PRMT1 inh: 1; GSTO1 counter: 6; Apaf-1 inh: 5
